Experiments:
Format in all cases: functional, cell-based
[1] = tested on: SMMC-7721; assay: Antiproliferative activity against human SMMC7721 cells after 24 hrs by MTT assay; settings: SMMC-7721, 24 h
In short: (§1)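 Cells grown at 37 °C in humidified 5% CO2 with benzylpenicillin and streptomycin. Compounds came from 0.01 mol/L DMSO stocks and were tested at eight two-fold dilutions in triplicate, with medium-only controls, for 24 h. MTT absorbance was read at 570 nm. Survival = A_treatment/A_control × 100. IC50 is the concentration giving 50% viability inhibition, as the mean of two separate experiments.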

[2] = tested on: BGC-823; assay: Antiproliferative activity against human BGC823 cells after 24 hrs by MTT assay; settings: BGC-823, 24 h; in short: as §1
[3] = tested on: HepG2; assay: Antiproliferative activity against human HepG2 cells after 24 hrs by MTT assay; settings: HepG2, 24 h
In short: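 Tetrazolium MTT viability test; cells exposed to compound 24 h, absorbance read at 570 nm. Survival ratio = A treated / A control × 100%; IC50 is the concentration giving 50% loss of viability. Eight concentrations in two-fold dilutions, triplicate wells, mean of two separate experiments. Compounds dissolved in DMSO (0.01 mol/L stock); control wells received medium only.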

[4] = tested on: MCF7; assay: Antiproliferative activity against human MCF7 cells after 24 hrs by MTT assay; settings: MCF7, 24 h; in short: as §1

SMILES: CC(C)=CCC12OC(C)(C)C3CC(C=C4C(=O)CC(C)OC431)C2=O (configuration not stated)
- IC50 [1]: 147 µM
- IC50 [2]: 81.1 µM
- IC50 [3]: 95 µM
- IC50 [4]: 68.3 µM

SMILES: CC(C)=CCC12OC(C)(C)C3CC(C=C4C(=O)c5cc(O)ccc5OC431)C2=O (configuration not stated)
- IC50 [1]: 20 µM
- IC50 [2]: 32.5 µM
- IC50 [3]: 12.3 µM
- IC50 [4]: 20.6 µM

SMILES: CC(C)=CCC12OC(C)(C)C3CC(C=C4C(=O)c5ccccc5OC431)C2=O (configuration not stated)
- IC50 [1]: 10.5 µM
- IC50 [2]: 20.3 µM
- IC50 [3]: 6.77 µM
- IC50 [4]: 13.9 µM

Reference: ChEMBL document CHEMBL1759837, “Studies on chemical modification and biology of a natural product, gambogic acid (III): determination of the essential pharmacophore for biological activity” (Eur J Med Chem, 2011)
